Assay results reported in ChEMBL document CHEMBL1124043, “Pyrido[2,1-b]quinazolinecarboxamide derivatives as platelet activating factor antagonists” (J Med Chem, 1988).

Experiments:
[1] = system: Platelet-activating factor receptor (Canis familiaris); assay: Percent inhibition of binding of platelet activating factor (PAF) to dog platelets using [3H]PAF as radioligand at a concentration of 1 uM; conditions: Canis lupus familiaris
Cavia porcellus = species on record: Cavia porcellus; assay: Relative rate of hydrolysis in guinea pig whole liver homogenates; type: ADME
Method in brief: (§1)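 Whole liver homogenate, equivalent to 21 mg fresh liver, in 40 mM potassium phosphate pH 7.4 with 0.4 mM substrate, final volume 1.0 mL. Incubated 10 min at 37 °C, then quenched with acetonitrile-methanol (9:1). Amine product measured in the supernatant by HPLC. Unincubated and no-substrate controls run in parallel. Rate expressed as nmol formed/10 min per 21 mg liver.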

Canis familiaris = species on record: Canis familiaris; assay: Relative rate of hydrolysis in dog whole liver homogenates; type: ADME, Canis lupus familiaris
Method in brief: as §1

[2] = Relative rate of hydrolysis in squirrel monkey whole liver homogenates; type: ADME, tissue-based; conditions: saimiri, tissue homogenate
Method in brief: as §1

Row | inhibition [1] [%] | Relative rate (Cavia porcellus) | Relative rate (Canis familiaris) | Relative rate [2] | SMILES
1 | 9 | – | – | – | CC(C)c1ccc2nc3ccc(C(=O)NCCCCCc4cccnc4)cn3c(=O)c2c1
2 | – | 0.063 | < 0.01 | < 0.01 | CC(C)c1ccc2nc3ccc(C(=O)N[C@H](C)CCCc4cccnc4)cn3c(=O)c2c1
3 | 0 | – | – | – | Cc1cc2nc3ccc(C(=O)NCCCCc4ccc[n+](C)c4)cn3c(=O)c2cc1C
4 | 19 | – | – | – | CC(C)c1ccc2nc3ccc(C(=O)NCCCCCCCc4cccnc4)cn3c(=O)c2c1

The next lines start with the compound.

Row | SMILES | inhibition [1] [%] | Relative rate (Cavia porcellus) | Relative rate (Canis familiaris) | Relative rate [2]
5 | CC(C)c1ccc2nc3ccc(CCCCCCc4cccnc4)cn3c(=O)c2c1 | 15 | – | – | –
6 | CC(C)c1ccc2nc3ccc(CNCCCCc4cccnc4)cn3c(=O)c2c1 | 15 | – | – | –
7 | Cc1cc2nc3ccc(C(=O)NCCCCc4cnc[n+](C)c4)cn3c(=O)c2cc1C | 0 | – | – | –
8 | Cc1cc2nc3ccc(C(=O)NCCCCc4ccccc4)cn3c(=O)c2cc1C | 4 | – | – | –
9 | CC(C)c1ccc2nc3ccc(C(=O)N[C@@H](C)CCCc4cccnc4)cn3c(=O)c2c1 | – | 0.5 | 1.9 | 0.26
10 | CC(C)c1ccc2nc3ccc(S(=O)(=O)NCCCCc4cccnc4)cn3c(=O)c2c1 | 7 | – | – | –
11 | CC(CCCc1cccnc1)NC(=O)c1ccc2nc3ccc(C(C)C)cc3c(=O)n2c1 (racemic) | – | 0.35 | 1.9 | 0.49
12 | CC(C)c1ccc2nc3ccc(C(=O)NCCCc4cccnc4)cn3c(=O)c2c1 | 5 | – | – | –
13 | CC(C)c1ccc2nc3ccc(C(=O)NC(C)(C)CCCc4cccnc4)cn3c(=O)c2c1 | – | < 0.01 | – | –
14 | CC(C)c1ccc2nc3ccc(C(=O)NCCCCc4cccnc4)cn3c(=O)c2c1 | – | 1 | – | –
